From ChEMBL document CHEMBL3286094, “Synthesis and biological evaluation of novel bisbenzimidazoles as Escherichia coli topoisomerase IA inhibitors and potential antibacterial agents” (J Med Chem, 2014) come the findings set out here.

Assay [1] in a line: Inhibition of Escherichia coli DNA topoisomerase-1A using supercoiled pHOT1 plasmid DNA as substrate assessed as inhibition of DNA relaxation after 30 mins by agarose gel electrophoresis. The essentials:
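Supercoiled plasmid DNA incubated with E. coli Topo IA in the presence of compound at […]. Relaxation products were resolved by electrophoresis on 1% agarose gel.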

Assay [2] has as its system Escherichia coli. The experiment in a line: Antibacterial activity against Escherichia coli DH5[alpha] assessed as growth inhibition after 18 to 24 hrs by broth microdilution method. It counts as functional. Background: Dilution methods test growth across graded concentrations, often in twofold steps.
Assay [3] deals with Escherichia coli. In words: Antibacterial activity against Escherichia coli ATCC 25922 assessed as growth inhibition after 18 to 24 hrs by broth microdilution method. It counts as functional.
The test system of assay [4] is Escherichia coli. The experiment in a line: Bactericidal activity against Escherichia coli DH5[alpha] by agar plating method. The class given is functional.
The subject of assay [5] is Escherichia coli. The experiment in a line: Bactericidal activity against Escherichia coli ATCC 25922 by agar plating method. It counts as functional.

Values after ≈ are worked out from the molar mass of the structure shown.

A word on the IC50: it is the concentration that inhibits the measured activity by half. A word on the MIC50: it is the lowest concentration that inhibits either 50% of growth or 50% of the strains tested, depending on the study. In general, MIC90 refers to the lowest concentration that inhibits either 90% of growth or 90% of the strains tested, depending on the study. The MBC is the smallest concentration meeting the test's criterion for killing. Low values mean greater bactericidal potency, high ones weaker bactericidal potency. Consider `CCOc1ccc(-c2nc3ccc(-c4nc5ccc(N6CCN(CCNC(=O)C(F)(F)F)CC6)cc5[nH]4)cc3[nH]2)cc1`, for which the IC50 in assay [1] amounted to 50.8 µM. The MIC50 with Escherichia coli [2] was determined as 16 µg/mL (≈ 27.7 µM); in the assay with Escherichia coli [3], 10.4 µg/mL (≈ 18 µM). Besides, the MIC90 in the assay with Escherichia coli [2] was determined as 22.5 µg/mL (≈ 39 µM); in the assay on Escherichia coli [3], 20.8 µg/mL (≈ 36 µM). The MBC against Escherichia coli [4] and against Escherichia coli [5] was 32 µg/mL (≈ 55.4 µM) throughout.
Regarding `Oc1ccc(-c2nc3ccc(-c4nc5ccc(N6CCN(c7ccc(F)cc7)CC6)cc5[nH]4)cc3[nH]2)cc1`, the concentration for half-maximal inhibition (IC50) in assay [1] is 20.3 µM. For the same molecule, the MIC50 in the assay with Escherichia coli [2] and in the assay with Escherichia coli [3] was over 128 µg/mL throughout.
Consider `CCN1CCN(c2ccc3nc(-c4ccc5nc(-c6ccc(OC)c(OC)c6)[nH]c5c4)[nH]c3c2)CC1`, for which the IC50 in assay [1] is 12.3 µM. Moreover, in the assay with Escherichia coli [3], the MIC50 is 16 µg/mL (≈ 33.2 µM). In the assay with Escherichia coli [3], the MIC90 was 14.8 µg/mL (≈ 30.7 µM). In addition, the MBC against Escherichia coli [4] is 16 µg/mL (≈ 33.2 µM); against Escherichia coli [5], 32 µg/mL (≈ 66.3 µM).
As for `N#Cc1ccccc1N1CCN(c2ccc3nc(-c4ccc5nc(-c6ccc(O)cc6)[nH]c5c4)[nH]c3c2)CC1`, in assay [1], the half-inhibitory concentration (IC50) worked out at 20.4 µM. The MIC50 with Escherichia coli [2] and in the assay on Escherichia coli [3] was over 128 µg/mL in each case.
As for `COc1ccc(-c2nc3ccc(-c4nc5ccc(N6CCN(c7ccc(F)cc7)CC6)cc5[nH]4)cc3[nH]2)cc1OC`, in assay [1], the IC50 is over 50 µM. The MIC50 with Escherichia coli [2] and with Escherichia coli [3] was over 128 µg/mL in each case.
With `CCCN1CCN(c2ccc3nc(-c4ccc5nc(-c6ccc(O)cc6)[nH]c5c4)[nH]c3c2)CC1`, the IC50 in assay [1] came out at 20.8 µM. In addition, the MIC50 with Escherichia coli [2] and in the assay with Escherichia coli [3] was over 128 µg/mL in each case.
Take `CCOc1ccc(-c2nc3ccc(-c4nc5ccc(N6CCN(c7ccncc7)CC6)cc5[nH]4)cc3[nH]2)cc1`: the IC50 in assay [1] is over 50 µM. The MIC50 in the assay on Escherichia coli [2] and in the assay on Escherichia coli [3] was over 128 µg/mL throughout.
As for `Oc1ccc(-c2nc3ccc(-c4nc5ccc(N6CCN(c7ccncc7)CC6)cc5[nH]4)cc3[nH]2)cc1`, the IC50 in assay [1] was over 50 µM. In addition, the MIC50 in the assay with Escherichia coli [2] and in the assay on Escherichia coli [3] was over 128 µg/mL in each case.
As for `CN(C)CCN1CCN(c2ccc3nc(-c4ccc5nc(-c6ccc(O)cc6)[nH]c5c4)[nH]c3c2)CC1`, the IC50 in assay [1] worked out at 8 µM. Further, the MIC50 with Escherichia coli [2] is 64 µg/mL (≈ 133 µM); in the assay with Escherichia coli [3], over 128 µg/mL.
On to `COc1ccc(-c2nc3ccc(-c4nc5ccc(N6CCN(c7ccccc7C#N)CC6)cc5[nH]4)cc3[nH]2)cc1OC`, for which the IC50 in assay [1] came out at 3.76 µM. Moreover, the MIC50 in the assay on Escherichia coli [2] and in the assay with Escherichia coli [3] was over 128 µg/mL in each case.
`COc1ccc(-c2nc3ccc(-c4nc5ccc(N6CCN(CCN(C)C)CC6)cc5[nH]4)cc3[nH]2)cc1OC`: the IC50 in assay [1] was determined as 3 µM. Besides, the MIC50 in the assay on Escherichia coli [2] and in the assay with Escherichia coli [3] was 128 µg/mL (≈ 244 µM) each time.
For the molecule `COc1ccc(-c2nc3ccc(-c4nc5ccc(N6CCN(c7ccccc7)CC6)cc5[nH]4)cc3[nH]2)cc1OC`, the IC50 in assay [1] amounted to 3.8 µM. The MIC50 with Escherichia coli [2] and with Escherichia coli [3] was over 128 µg/mL each time.
Take `CCN1CCN(c2ccc3nc(-c4ccc5nc(-c6ccc(O)cc6)[nH]c5c4)[nH]c3c2)CC1`: the IC50 in assay [1] came to 5.8 µM. The figures for the MIC50 in the assay on Escherichia coli [2] and in the assay with Escherichia coli [3] were 64 µg/mL (≈ 146 µM) and over 128 µg/mL, respectively. The MIC90 in the assay with Escherichia coli [2] was 121 µg/mL (≈ 276 µM). The molecule also gave an MBC against Escherichia coli [4] of 128 µg/mL (≈ 292 µM).
On to `O=C(NCCN1CCN(c2ccc3nc(-c4ccc5nc(-c6ccc(O)cc6)[nH]c5c4)[nH]c3c2)CC1)C(F)(F)F`, for which, in assay [1], the IC50 was found to be 45.8 µM. For the same molecule, the MIC50 in the assay with Escherichia coli [2] and in the assay on Escherichia coli [3] was over 128 µg/mL each time.
On to `Oc1ccc(-c2nc3ccc(-c4nc5ccc(N6CCN(c7ccccc7)CC6)cc5[nH]4)cc3[nH]2)cc1`, for which the IC50 in assay [1] was 60.3 µM. The MIC50 in the assay on Escherichia coli [2] and with Escherichia coli [3] was over 128 µg/mL throughout.
Turning to `Oc1ccc(-c2nc3ccc(-c4nc5ccc(N6CCN(c7ncccn7)CC6)cc5[nH]4)cc3[nH]2)cc1`, the IC50 in assay [1] was over 50 µM. Moreover, the MIC50 in the assay on Escherichia coli [2] and in the assay with Escherichia coli [3] was over 128 µg/mL in each case.
With `COc1ccc(-c2nc3ccc(-c4nc5ccc(N6CCN(c7ccc(N)cc7)CC6)cc5[nH]4)cc3[nH]2)cc1OC`, the IC50 in assay [1] was determined as 20.3 µM. For the same molecule, the MIC50 in the assay on Escherichia coli [2] and in the assay on Escherichia coli [3] was over 128 µg/mL each time.
`Nc1ccc(N2CCN(c3ccc4nc(-c5ccc6nc(-c7ccc(O)cc7)[nH]c6c5)[nH]c4c3)CC2)cc1`: the IC50 in assay [1] amounted to 4.7 µM. Besides, the figures for the MIC50 in the assay with Escherichia coli [2] and in the assay with Escherichia coli [3] were 128 µg/mL (≈ 255 µM) and over 128 µg/mL, respectively.
